Active and inactive are the calls of the source. The calls are words filed in the database; no cut-off is given here.
Experiments:
[1] = target: T1, Ribosomal protein S6 kinase alpha-3 (Homo sapiens, UniProt P51812); assay: Inhibition of RSK2 after 60 mins
How it was run: (§1)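 Recombinant RSK2 (20 ng) preincubated 20 min at room temperature with compound in HEPES pH 7.4 buffer (MgCl2, EGTA, Tween 20, BGG) with 25 μM S6 peptide; started with ATP (10 μM final), 60 min at room temperature. ADP Quest fluorescence read at ex 530/em 590 nm. IC50 from curves of ≥3 independent tests, measured when inhibition at 10 μM exceeded 30%.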

MDA-MB-231 [2] = assay: Antiproliferative activity against human MDA-MB-231 cells over expressing RSK2 at 100 uM after 48 hrs by MTT assay; assay type: functional; conditions: MDA-MB-231, 48 h
How it was run: (§2)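 Formazan dissolved in DMSO, absorbance read at 570 nm. Inhibition = (1 − A570 compound/A570 control)×100. Screening concentration 100 μM (control 10 μM). IC50 from curves, ≥3 independent tests, attempted when inhibition at 100 μM exceeded 40%.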

MCF7 [3] = assay: Antiproliferative activity against human MCF7 cells over expressing RSK2 at 100 uM after 48 hrs by MTT assay; assay type: functional; conditions: MCF7, 48 h; how it was run: as §2
HCT-116 [4] = assay: Antiproliferative activity against human HCT116 cells over expressing RSK2 at 100 uM after 48 hrs by MTT assay; assay type: functional; conditions: HCT-116, 48 h; how it was run: as §2
MCF7 [5] = assay: Antiproliferative activity against human MCF7 cells over expressing RSK2 after 48 hrs by MTT assay; assay type: functional, cell-based; conditions: MCF7, 48 h; how it was run: as §2
HCT-116 [6] = assay: Antiproliferative activity against human HCT116 cells over expressing RSK2 after 48 hrs by MTT assay; assay type: functional, cell-based; conditions: HCT-116, 48 h; how it was run: as §2
MDA-MB-231 [7] = assay: Antiproliferative activity against human MDA-MB-231 cells over expressing RSK2 after 48 hrs by MTT assay; assay type: functional, cell-based; conditions: MDA-MB-231, 48 h; how it was run: as §2
[8] = target: RAC-alpha serine/threonine-protein kinase (Homo sapiens) (UniProt P31749); assay: Inhibition of AKT1 at 10 uM
RAC-alpha serine/threonine-protein kinase (Homo sapiens), sequence (P31749 whole entry): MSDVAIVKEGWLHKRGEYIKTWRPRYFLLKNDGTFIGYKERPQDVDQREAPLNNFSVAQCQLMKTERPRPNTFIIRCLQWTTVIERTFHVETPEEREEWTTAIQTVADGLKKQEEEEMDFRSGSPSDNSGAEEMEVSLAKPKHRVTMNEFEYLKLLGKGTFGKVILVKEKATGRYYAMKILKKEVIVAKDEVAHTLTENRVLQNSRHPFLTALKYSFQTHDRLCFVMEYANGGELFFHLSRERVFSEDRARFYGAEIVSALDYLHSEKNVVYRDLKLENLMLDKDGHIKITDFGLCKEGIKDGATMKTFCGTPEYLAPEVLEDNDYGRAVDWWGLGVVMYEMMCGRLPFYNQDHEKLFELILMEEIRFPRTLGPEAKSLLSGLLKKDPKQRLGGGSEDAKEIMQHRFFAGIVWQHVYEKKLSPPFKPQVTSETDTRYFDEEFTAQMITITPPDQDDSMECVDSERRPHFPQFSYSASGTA
How it was run: (§3)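 Serine/threonine kinase profiling by an outside contract service following manufacturer protocols, ATP at Km for each enzyme; percent inhibition at 10 μM.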

[9] = target: Proto-oncogene tyrosine-protein kinase receptor Ret (Homo sapiens) (UniProt P07949); assay: Inhibition of RET at 10 uM by ELISA based method
How it was run: (§4)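 Tyrosine kinase profiling by ELISA-based method, ATP at Km for each enzyme; percent inhibition at 10 μM, mean of at least two independent tests.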

[10] = target: Platelet-derived growth factor receptor beta (Homo sapiens) (UniProt P09619); assay: Inhibition of PDGFRbeta at 10 uM by ELISA based method; how it was run: as §4
[11] = target: Ribosomal protein S6 kinase beta-1 (Homo sapiens) (UniProt P23443); assay: Inhibition of p70S6K at 10 uM; how it was run: as §3
[12] = target: Platelet-derived growth factor receptor alpha (Homo sapiens) (UniProt P16234); assay: Inhibition of PDGFRalpha at 10 uM by ELISA based method; how it was run: as §4
[13] = target: Ribosomal protein S6 kinase alpha-5 (Homo sapiens) (UniProt O75582); assay: Inhibition of MSK1 at 10 uM; how it was run: as §3
Ribosomal protein S6 kinase alpha-5 (Homo sapiens), sequence (O75582 whole entry, looked up): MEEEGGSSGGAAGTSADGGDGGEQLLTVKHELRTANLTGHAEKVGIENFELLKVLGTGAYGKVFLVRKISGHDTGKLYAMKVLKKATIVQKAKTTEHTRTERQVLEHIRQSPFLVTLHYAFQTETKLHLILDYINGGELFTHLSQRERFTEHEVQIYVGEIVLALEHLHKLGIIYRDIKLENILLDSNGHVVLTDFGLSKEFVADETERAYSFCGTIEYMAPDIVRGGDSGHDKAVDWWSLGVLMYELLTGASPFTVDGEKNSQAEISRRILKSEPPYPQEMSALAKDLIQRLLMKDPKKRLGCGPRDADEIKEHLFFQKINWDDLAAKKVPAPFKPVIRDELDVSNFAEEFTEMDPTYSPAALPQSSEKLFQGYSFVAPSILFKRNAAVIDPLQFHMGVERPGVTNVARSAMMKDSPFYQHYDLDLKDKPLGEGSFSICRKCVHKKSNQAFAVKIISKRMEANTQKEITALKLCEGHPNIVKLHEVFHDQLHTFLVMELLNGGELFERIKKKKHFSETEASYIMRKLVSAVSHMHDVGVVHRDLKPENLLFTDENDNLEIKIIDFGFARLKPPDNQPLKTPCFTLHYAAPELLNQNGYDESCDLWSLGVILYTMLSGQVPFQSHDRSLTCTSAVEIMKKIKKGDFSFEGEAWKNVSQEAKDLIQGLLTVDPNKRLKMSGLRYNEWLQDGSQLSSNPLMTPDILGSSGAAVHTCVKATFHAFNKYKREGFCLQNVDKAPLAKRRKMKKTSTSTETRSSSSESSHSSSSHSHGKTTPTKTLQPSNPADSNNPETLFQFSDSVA

[14] = target: Vascular endothelial growth factor receptor 1 (Homo sapiens) (UniProt P17948); assay: Inhibition of Flt1 at 10 uM by ELISA based method; how it was run: as §4
Vascular endothelial growth factor receptor 1 (Homo sapiens), sequence (P17948 whole entry): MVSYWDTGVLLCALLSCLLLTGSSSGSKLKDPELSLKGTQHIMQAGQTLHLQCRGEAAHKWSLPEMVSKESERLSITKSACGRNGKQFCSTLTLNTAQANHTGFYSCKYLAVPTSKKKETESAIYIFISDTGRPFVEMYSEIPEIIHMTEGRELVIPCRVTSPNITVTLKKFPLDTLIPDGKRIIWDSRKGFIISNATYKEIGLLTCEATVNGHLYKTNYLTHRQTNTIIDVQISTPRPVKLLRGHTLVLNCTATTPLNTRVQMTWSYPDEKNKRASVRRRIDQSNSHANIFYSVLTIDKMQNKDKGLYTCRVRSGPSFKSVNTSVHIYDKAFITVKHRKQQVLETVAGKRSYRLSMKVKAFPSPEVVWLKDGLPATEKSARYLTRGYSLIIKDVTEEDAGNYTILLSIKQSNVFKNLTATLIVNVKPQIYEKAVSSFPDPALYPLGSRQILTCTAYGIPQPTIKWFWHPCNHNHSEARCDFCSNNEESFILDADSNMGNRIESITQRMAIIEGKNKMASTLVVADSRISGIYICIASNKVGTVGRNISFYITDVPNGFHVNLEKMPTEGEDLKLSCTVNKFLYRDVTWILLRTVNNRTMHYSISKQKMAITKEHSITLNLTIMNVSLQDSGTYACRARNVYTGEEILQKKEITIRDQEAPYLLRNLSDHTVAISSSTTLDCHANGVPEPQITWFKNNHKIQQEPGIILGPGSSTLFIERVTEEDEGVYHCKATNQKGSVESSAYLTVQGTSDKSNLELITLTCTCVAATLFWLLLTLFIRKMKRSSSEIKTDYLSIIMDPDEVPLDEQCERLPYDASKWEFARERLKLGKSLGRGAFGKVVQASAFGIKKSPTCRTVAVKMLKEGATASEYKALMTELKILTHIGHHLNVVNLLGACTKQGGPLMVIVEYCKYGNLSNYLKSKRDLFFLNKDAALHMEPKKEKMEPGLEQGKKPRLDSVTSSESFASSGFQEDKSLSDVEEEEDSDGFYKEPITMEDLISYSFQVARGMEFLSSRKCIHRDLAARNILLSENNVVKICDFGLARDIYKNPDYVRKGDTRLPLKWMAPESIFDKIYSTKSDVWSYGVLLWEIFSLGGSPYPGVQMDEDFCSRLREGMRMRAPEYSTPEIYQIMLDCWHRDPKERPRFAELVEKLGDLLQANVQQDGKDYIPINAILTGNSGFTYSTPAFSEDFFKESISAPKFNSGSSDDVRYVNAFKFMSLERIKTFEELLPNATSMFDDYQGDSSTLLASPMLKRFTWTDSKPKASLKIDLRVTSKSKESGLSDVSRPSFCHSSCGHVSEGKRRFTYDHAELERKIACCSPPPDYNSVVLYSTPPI

[15] = target: Epidermal growth factor receptor (Homo sapiens) (UniProt P00533); assay: Inhibition of EGFR at 10 uM by ELISA based method; how it was run: as §4
[16] = target: Glycogen synthase kinase-3 alpha (Homo sapiens) (UniProt P49840); assay: Inhibition of GSK3alpha at 10 uM; how it was run: as §3
[17] = target: Proto-oncogene tyrosine-protein kinase Src (Homo sapiens) (UniProt P12931); assay: Inhibition of c-Src at 10 uM by ELISA based method; how it was run: as §4
[18] = target: Mast/stem cell growth factor receptor Kit (Homo sapiens) (UniProt P10721); assay: Inhibition of c-Kit at 10 uM by ELISA based method; how it was run: as §4
[19] = target: Tyrosine-protein kinase ABL1 (Homo sapiens) (UniProt P00519); assay: Inhibition of ABL at 10 uM by ELISA based method; how it was run: as §4
[20] = target: Mitogen-activated protein kinase 3 (Homo sapiens) (UniProt P27361); assay: Inhibition of ERK1 at 10 uM; how it was run: as §3
[21] = target: Mitogen-activated protein kinase 9 (Homo sapiens) (UniProt P45984); assay: Inhibition of JNK2 at 10 uM; how it was run: as §3
Mitogen-activated protein kinase 9 (Homo sapiens), sequence (P45984 whole entry, looked up): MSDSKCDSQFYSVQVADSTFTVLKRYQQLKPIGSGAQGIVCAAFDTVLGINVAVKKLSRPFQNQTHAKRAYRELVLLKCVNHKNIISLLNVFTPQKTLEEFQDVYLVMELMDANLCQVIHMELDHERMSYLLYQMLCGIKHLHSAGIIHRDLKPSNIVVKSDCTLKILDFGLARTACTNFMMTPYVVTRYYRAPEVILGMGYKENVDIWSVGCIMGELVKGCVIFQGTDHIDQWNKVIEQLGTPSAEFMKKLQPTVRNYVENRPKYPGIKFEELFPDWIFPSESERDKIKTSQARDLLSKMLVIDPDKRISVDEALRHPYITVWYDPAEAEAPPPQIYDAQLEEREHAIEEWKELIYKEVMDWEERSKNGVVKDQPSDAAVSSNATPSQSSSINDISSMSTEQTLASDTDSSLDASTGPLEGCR

[22] = target: Mitogen-activated protein kinase 14 (Homo sapiens) (UniProt Q16539); assay: Inhibition of p38alpha at 10 uM; how it was run: as §3
[23] = target: Serine/threonine-protein kinase pim-1 (Homo sapiens) (UniProt P11309); assay: Inhibition of PIM1 at 10 uM; how it was run: as §3
Serine/threonine-protein kinase pim-1 (Homo sapiens), sequence (P11309 whole entry, looked up): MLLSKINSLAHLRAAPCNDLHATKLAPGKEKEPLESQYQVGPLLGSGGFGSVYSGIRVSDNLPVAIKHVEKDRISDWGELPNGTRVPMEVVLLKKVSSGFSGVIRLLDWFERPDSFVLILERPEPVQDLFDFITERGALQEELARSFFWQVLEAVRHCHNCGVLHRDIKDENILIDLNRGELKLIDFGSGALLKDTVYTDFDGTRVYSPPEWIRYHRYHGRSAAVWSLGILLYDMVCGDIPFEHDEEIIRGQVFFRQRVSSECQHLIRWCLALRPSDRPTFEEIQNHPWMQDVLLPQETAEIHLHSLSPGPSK

[24] = target: Ephrin type-A receptor 2 (Homo sapiens) (UniProt P29317); assay: Inhibition of EPHA2 at 10 uM by ELISA based method; how it was run: as §4
Ephrin type-A receptor 2 (Homo sapiens), sequence (P29317 whole entry): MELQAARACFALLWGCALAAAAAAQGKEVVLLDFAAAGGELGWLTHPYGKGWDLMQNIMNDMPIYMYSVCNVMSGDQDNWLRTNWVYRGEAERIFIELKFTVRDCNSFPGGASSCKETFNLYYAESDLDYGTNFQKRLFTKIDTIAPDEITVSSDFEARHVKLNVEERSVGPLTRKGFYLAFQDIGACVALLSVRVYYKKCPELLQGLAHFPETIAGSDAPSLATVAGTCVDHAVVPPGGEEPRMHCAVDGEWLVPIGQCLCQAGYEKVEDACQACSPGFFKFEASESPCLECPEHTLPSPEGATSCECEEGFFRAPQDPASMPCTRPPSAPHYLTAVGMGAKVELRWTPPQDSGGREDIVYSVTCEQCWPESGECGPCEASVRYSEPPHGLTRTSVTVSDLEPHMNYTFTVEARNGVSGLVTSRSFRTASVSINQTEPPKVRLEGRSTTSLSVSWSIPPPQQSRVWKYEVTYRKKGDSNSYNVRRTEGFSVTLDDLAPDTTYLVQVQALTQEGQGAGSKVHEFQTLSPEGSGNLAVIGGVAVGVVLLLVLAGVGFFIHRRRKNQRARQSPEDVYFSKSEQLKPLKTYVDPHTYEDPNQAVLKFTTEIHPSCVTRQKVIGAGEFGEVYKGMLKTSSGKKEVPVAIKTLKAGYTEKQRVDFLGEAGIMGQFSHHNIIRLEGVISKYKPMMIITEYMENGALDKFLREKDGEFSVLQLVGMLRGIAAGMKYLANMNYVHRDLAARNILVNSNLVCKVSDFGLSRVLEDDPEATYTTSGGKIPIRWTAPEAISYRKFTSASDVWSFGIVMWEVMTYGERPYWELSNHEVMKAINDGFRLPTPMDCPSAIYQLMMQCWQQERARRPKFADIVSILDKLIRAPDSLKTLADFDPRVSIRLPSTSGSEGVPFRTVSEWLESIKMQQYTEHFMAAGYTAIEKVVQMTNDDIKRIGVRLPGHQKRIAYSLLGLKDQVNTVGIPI

[25] = target: T1, Ribosomal protein S6 kinase alpha-3; assay: Inhibition of RSK2 at 10 uM; how it was run: as §1
[26] = target: Vascular endothelial growth factor receptor 2 (Homo sapiens) (UniProt P35968); assay: Inhibition of KDR at 10 uM by ELISA based method; how it was run: as §4
[27] = target: Fibroblast growth factor receptor 1 (Homo sapiens) (UniProt P11362); assay: Inhibition of FGFR1 at 10 uM by ELISA based method; how it was run: as §4
[28] = target: 3-phosphoinositide-dependent protein kinase 1 (Homo sapiens) (UniProt O15530); assay: Inhibition of PDK1 at 10 uM
MDA-MB-231 [29] = assay: Antimigratory activity against human MDA-MB-231 cells at 5 uM after 48 hrs by wound-healing assay; assay type: functional, cell-based
How it was run: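 MDA-MB-231 grown 24 h to confluence in six-well plates, monolayer scratched with a pipet tip, washed, then kept in serum-free DMEM with compound (0.5 and 5 μM) for 48 h; migration photographed by phase-contrast microscopy at 0 and 48 h.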

[30] = target: Protein kinase C alpha type (Homo sapiens) (UniProt P17252); assay: Inhibition of PKCalpha at 10 uM; how it was run: as §3

T1 sequence (P51812 whole entry): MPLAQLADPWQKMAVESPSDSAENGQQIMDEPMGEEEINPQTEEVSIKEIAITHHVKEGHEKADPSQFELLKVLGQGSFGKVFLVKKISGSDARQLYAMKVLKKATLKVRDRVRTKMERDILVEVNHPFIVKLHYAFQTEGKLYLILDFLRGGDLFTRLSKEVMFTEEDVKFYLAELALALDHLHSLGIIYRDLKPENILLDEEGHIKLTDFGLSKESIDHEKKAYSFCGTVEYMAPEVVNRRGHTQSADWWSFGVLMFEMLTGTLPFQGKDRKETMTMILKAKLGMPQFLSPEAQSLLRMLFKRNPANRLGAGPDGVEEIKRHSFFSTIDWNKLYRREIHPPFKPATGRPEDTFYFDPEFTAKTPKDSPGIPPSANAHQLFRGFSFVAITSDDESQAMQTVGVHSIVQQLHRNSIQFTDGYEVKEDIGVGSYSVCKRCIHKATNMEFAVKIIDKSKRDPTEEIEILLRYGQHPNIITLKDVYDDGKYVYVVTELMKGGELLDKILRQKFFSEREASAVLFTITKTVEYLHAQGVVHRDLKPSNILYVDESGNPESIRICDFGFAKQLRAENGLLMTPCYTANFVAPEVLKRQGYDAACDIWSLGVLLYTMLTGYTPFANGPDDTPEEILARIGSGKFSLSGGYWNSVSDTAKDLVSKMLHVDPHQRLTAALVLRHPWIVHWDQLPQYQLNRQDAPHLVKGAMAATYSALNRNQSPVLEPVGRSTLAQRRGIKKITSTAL

O=c1[nH]c(=O)c2ncc(-c3ccc(O)cc3)nc2[nH]1
IC50 [1]: 14.5 µM

Cc1ccc2nc(-c3cc(N)cc(C)c3O)oc2c1
inhibition at 100 µM (MDA-MB-231 [2]): 54.7% | inhibition at 100 µM (MCF7 [3]): 45.1% | inhibition at 100 µM (HCT-116 [4]): 44.2% | IC50 [1]: 1.38 µM | IC50 (MCF7 [5]): > 100 µM | IC50 (HCT-116 [6]): > 100 µM | IC50 (MDA-MB-231 [7]): > 100 µM

O=C(NNc1ccc(C(F)(F)F)cn1)c1ccccc1Cl
IC50 [1]: 13.2 µM

Oc1ccc(NCn2nnc3ccccc32)cc1
inhibition [8]: 8.6% | inhibition at 100 µM (MDA-MB-231 [2]): 98.8% | inhibition [9]: 10% | inhibition [10]: 55.2% | inhibition [11]: 6.9% | inhibition [12]: -6.9% | inhibition at 100 µM (MCF7 [3]): 97% | inhibition [13]: 10.1% | inhibition [14]: 2.4% | inhibition at 100 µM (HCT-116 [4]): 91.6% | inhibition [15]: 32.4% | inhibition [16]: 29.3% | inhibition [17]: 14.2% | IC50 [1]: 0.48 µM | inhibition [18]: 15.6% | inhibition [19]: 8.6% | inhibition [20]: 2.8% | inhibition [21]: 11% | IC50 (MCF7 [5]): 18 µM | inhibition [22]: 13% | IC50 (HCT-116 [6]): 56.2 µM | inhibition [23]: 0.7% | inhibition [24]: 38.2% | inhibition [25]: 89.2% | inhibition [26]: 16.9% | IC50 (MDA-MB-231 [7]): 14.9 µM | inhibition [27]: 31.3% | inhibition [28]: -5.8%

Nc1n[nH]c(N)c1/N=N/c1ccc(S(N)(=O)=O)cc1
inhibition at 100 µM (MDA-MB-231 [2]): 18.5% | inhibition at 100 µM (MCF7 [3]): 32.9% | inhibition at 100 µM (HCT-116 [4]): 6.98% | IC50 [1]: 5.5 µM

Cc1c(O)ccc(/N=N/c2ccc(S(=O)(=O)O)cc2)c1C
IC50 [1]: 15.1 µM

Cc1c(N)ccc2[nH]c(-c3ccc(N)cc3)nc12
inhibition [8]: -2.5% | inhibition at 100 µM (MDA-MB-231 [2]): 89.2% | inhibition [9]: 0.6% | inhibition [10]: 62.8% | inhibition [11]: 6.2% | inhibition [12]: 1.4% | inhibition at 100 µM (MCF7 [3]): 98.3% | inhibition [13]: 3.1% | inhibition [14]: 12.5% | inhibition at 100 µM (HCT-116 [4]): 89.6% | inhibition [15]: 44.9% | inhibition [16]: 3.5% | inhibition [17]: 8.2% | inhibition [18]: 11.5% | inhibition [19]: 7.4% | inhibition [20]: -4.4% | inhibition [21]: -1.4% | IC50 (MCF7 [5]): 25.5 µM | inhibition [22]: 2.7% | IC50 (HCT-116 [6]): 30.2 µM | inhibition [23]: 86.8% | inhibition [24]: 24% | inhibition [25]: 95.5% | Activity (MDA-MB-231 [29]): Active | inhibition [26]: 21.9% | IC50 (MDA-MB-231 [7]): 16.1 µM | inhibition [27]: 15.5% | inhibition [30]: -0.4%

O=C(Nc1ccccc1O)c1cnns1
inhibition at 100 µM (MDA-MB-231 [2]): 46.5% | inhibition at 100 µM (MCF7 [3]): 32.7% | inhibition at 100 µM (HCT-116 [4]): 43.2% | IC50 [1]: 3.03 µM | IC50 (HCT-116 [6]): > 100 µM | IC50 (MDA-MB-231 [7]): > 100 µM

Nc1nc2nc(O)nc(O)c2s1
IC50 [1]: 9.99 µM

Cc1cc(N)cc2[nH]c(-c3ccccc3)nc12
inhibition at 100 µM (MDA-MB-231 [2]): 45.8% | inhibition at 100 µM (MCF7 [3]): 21.3% | inhibition at 100 µM (HCT-116 [4]): 32.6% | IC50 [1]: 1.06 µM

N#Cc1nc(/N=N/c2ccccc2)[nH]c1O
inhibition at 100 µM (MDA-MB-231 [2]): 12.1% | inhibition at 100 µM (MCF7 [3]): 0% | inhibition at 100 µM (HCT-116 [4]): 4.8% | IC50 [1]: 7.04 µM

Clc1ccc2c(c1)SNC(c1ccccc1)=N2
inhibition at 100 µM (MDA-MB-231 [2]): 0% | inhibition at 100 µM (MCF7 [3]): 3.6% | inhibition at 100 µM (HCT-116 [4]): 6.5% | IC50 [1]: 2.88 µM

COc1cc(/C=N/n2cnnc2)cc(I)c1O
IC50 [1]: 16.2 µM

Cc1c(N)ccc2nc(-c3ccc(N)cc3)[nH]c12
IC50 [1]: 0.32 µM

O=C1NC(=O)C(=NNc2ccc(O)cc2)C(=O)N1
inhibition at 100 µM (MDA-MB-231 [2]): 97.9% | inhibition at 100 µM (MCF7 [3]): 85.8% | inhibition at 100 µM (HCT-116 [4]): 49.1% | IC50 [1]: 1.58 µM | IC50 (MCF7 [5]): 15.6 µM | IC50 (HCT-116 [6]): > 100 µM | IC50 (MDA-MB-231 [7]): 9.69 µM

O=C1c2ccccc2C(=O)N1CNc1ccc(N2CCOCC2)cc1
inhibition at 100 µM (MDA-MB-231 [2]): 6.89% | inhibition at 100 µM (MCF7 [3]): 31.2% | inhibition at 100 µM (HCT-116 [4]): 13.2% | IC50 [1]: 0.95 µM

O=C(O)c1ccc(/N=N/c2ccc(O)c3ncccc23)cc1
inhibition at 100 µM (MDA-MB-231 [2]): 22.2% | inhibition at 100 µM (MCF7 [3]): 36.7% | inhibition at 100 µM (HCT-116 [4]): 28.4% | IC50 [1]: 3.47 µM

Source: ChEMBL document CHEMBL1773035, “SHAFTS: a hybrid approach for 3D molecular similarity calculation. 2. Prospective case study in the discovery of diverse p90 ribosomal S6 protein kinase 2 inhibitors to suppress cell migration” (J Med Chem, 2011)
